Compound activity from PubChem BioAssay.
UCH37 DUB inh: inhibitors of human UCH37 deubiquitinase, primary screen, biochemical, Ub-AMC cleavage, fluorescence; inhibition, % (test concentration not listed); Ubiquitin carboxyl-terminal hydrolase isozyme L5 (Homo sapiens), Q9Y5K5; 330,000 tested, 0.33% active; purified proteasome/UCH37;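 active means mean inhibition over replicate wells above about 20%, limit read from the data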;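 further: 0% = compound-free wells with enzyme and 100% = wells lacking proteasome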
Target sequence (Q9Y5K5 whole entry, looked up): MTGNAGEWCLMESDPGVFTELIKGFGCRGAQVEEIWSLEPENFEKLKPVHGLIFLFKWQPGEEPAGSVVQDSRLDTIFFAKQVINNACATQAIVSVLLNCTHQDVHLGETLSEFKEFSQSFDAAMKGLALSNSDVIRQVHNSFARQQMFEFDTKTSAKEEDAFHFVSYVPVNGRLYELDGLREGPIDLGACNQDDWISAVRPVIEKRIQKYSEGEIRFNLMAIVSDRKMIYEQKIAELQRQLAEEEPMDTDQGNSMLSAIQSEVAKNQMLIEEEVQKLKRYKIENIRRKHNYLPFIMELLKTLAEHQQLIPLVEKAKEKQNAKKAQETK
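system = Proteasome-associated human UCH37 deubiquitinase | amount = 0.15 nM proteasome as dispensed | medium = pH 7.4 Tris-HCl (50 mM) with ovalbumin, ATP-MgCl2, DTT | incubation = 30 min preincubation with enzyme, 25 min cleavage at room temperature | detection = AMC fluorescence 355/460 nm | read-out basis = percent inhibition | controls = no-proteasome and no-compound wells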
MEKK3 PB1 HTS: modulators of MEKK3-MEK5 PB1 binding, primary screen, biochemical, wildtype MEKK3, multiplex bead flow cytometry, Alexa488-MEK5; binding response (% of control), % at 10 µM; bead-based flow cytometry, Alexa488-MEK5 binding to MEKK3; actives lie on both sides; 0 = blocked by unlabeled MEK5, 100 = vehicle; 290,000 tested, 1.4% active;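 active means binding response more than 3 SD above or below the average of its plate-row segment, actives on both sides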;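 further: Alexa488 bead fluorescence after subtracting the streptavidin-only scavenger bead signal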
Apaf-1 inh: inhibitors of human Apaf-1 apoptosome, primary screen, biochemical, DEVD-Rh110 fluorescence, uHTS; Apoptotic protease-activating factor 1 (Homo sapiens), O14727; reconstituted apoptosome caspase-3 activity; inhibition, % at 20 µM; 330,000 tested, 0.71% active; AID 489030, 2010; active means inhibition of at least 40% at 20 µM;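 further: plate controls were DMSO wells for no effect and DEVD-CHO caspase inhibitor wells for full effect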
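System – cell-free apoptosome with Apaf-1, procaspase-3 and caspase-9 · Buffer or medium – pH 7.5 Hepes buffer with CHAPS, BSA, DTT · Also added – cytochrome c with DEVD-Rh110 · Times – 30 min compound preincubation, 50 min activation, room temperature · Technique – Rh110 fluorescence intensity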
MEKK2mut PB1 HTS: MEK5 binding signal on mutant MEKK2 PB1, primary screen, biochemical, multiplex bead flow cytometry, Alexa488-MEK5 | 290,000 tested, 0.35% active | percent response, % at 10 µM | Alexa488-MEK5 binding to MEKK2 mutant | AID 1530, 2009; in the data active means percent response above about 24%, passing the limit was not always enough
UBC13 inh: UBC13 polyubiquitin chain formation inhibitors, primary screen, biochemical, TR-FRET, uHTS | inhibition, % at 20 µM | 330,000 tested, 0.47% active; in the data active means inhibition above about 45%, passing the limit was not always enough
Target sequence (P61088 whole entry, looked up): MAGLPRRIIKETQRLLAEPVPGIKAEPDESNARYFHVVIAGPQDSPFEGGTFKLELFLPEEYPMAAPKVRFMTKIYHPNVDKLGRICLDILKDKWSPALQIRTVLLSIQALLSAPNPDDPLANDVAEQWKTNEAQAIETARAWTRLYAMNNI
MEKK2 WT-MEK5: modulators of MEK5 binding to wildtype MEKK2, primary screen, biochemical, multiplex bead flow cytometry, Alexa488-MEK5. Alexa488-MEK5 binding to MEKK2 WT; actives lie on both sides. binding response (% of control), % at 10 µM. 290,000 tested, 1.1% active. AID 1531, 2009; in the data active means binding response below about 67% or above about 130%
Casp3 UBC13 ctr: CASP3 inhibitor validation, counterassay for project on UBE2N polyubiquitination blockers, biochemical, one dose; shares compounds with UBC13 inh; Recombinant caspase-3, Caspase-Glo 3/7 luminescence, 60 min; inhibition, % at 20 µM; 1,400 tested, 4% active; AID 488856, 2010;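 active means mean inhibition across replicates above about 26%, limit read from the data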;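 further: plate controls were DMSO with caspase-3 for no effect and DMSO wells lacking enzyme for full effect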
UBC13 conf: UBC13 polyubiquitination inhibitors, single-point retest, confirmation, biochemical, TR-FRET, single concentration; inhibition, % at 10 µM; shares compounds with UBC13 inh; 1,400 tested, 68% active; AID 488859, 2010; in the data active means inhibition above about 45%
Apaf-1 inh conf2: Apaf-1 inhibitors, single-dose retest, confirmation, biochemical, fluorescence, DEVD-Rh110, 20 µM; shares compounds with Apaf-1 inh; inhibition, % at 20 µM; reconstituted apoptosome, caspase-3 DEVD-Rh110 fluorescence; 1,800 tested, 25% active;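 active means mean inhibition of at least 40% at 20 µM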;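 further: plate controls were DMSO wells for no effect and DEVD-CHO caspase inhibitor control wells for full effect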
Rh110 interf inh: Rh110 fluorescence interference by putative Apaf-1 inhibitors, confirmation, artefact control for Apaf-1 inhibitor project, biochemical, 20 µM; shares compounds with Apaf-1 inh; quenched caspase reaction; activation (fluorescence interference), % at 20 µM; 1,800 tested, under 10 active; AID 504615, 2011;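 active means signal rise of 40% or more at 20 µM, treated as a fluorescence artifact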
Apaf1 inh interf: fluorescence interference of Apaf-1 inhibitor hits, dose response, artefact control for Apaf-1 inhibitor project. shares compounds with Apaf-1 inh. fluorescence interference counterscreen, Apaf-1 assay format. IC50, µM. 460 tested, under 10 active. AID 588538, 2011; call rule not given here
* hit, by the source's call. In the library only some 3% were active in any assay of this set; here they are far more common.

How did C#CCOCCOCCOCCNc1nc(N2CCN(C(=O)CCCCCCCCCCNC(=O)[C@H](CCCCN)n3cc(CCO)nn3)CC2)nc(N2CCN(C(=O)CCCCCCCCCCNC(=O)[C@H](CCCCN)n3cc(CCO)nn3)CC2)n1 do in these assays?
Apaf-1 inh: 64*; UBC13 inh: 117*; Casp3 UBC13 ctr: 3; UBC13 conf: 125*; Apaf-1 inh conf2: 46*; Rh110 interf inh: 1; Apaf1 inh interf: >100

What do the screens show for `C=CCn1c(NS(=O)(=O)c2ccccc2)c(S(=O)(=O)c2ccc(C)cc2)c2nc3ccccc3nc21`?
UCH37 DUB inh: inactive; MEKK3 PB1 HTS: 108; MEKK2mut PB1 HTS: -1; MEKK2 WT-MEK5: 104

How did CCC1OC2(C)OC(=N)C1(C#N)C(C#N)(C#N)C2c1ccccc1 (stereo not given) do in these assays?
UCH37 DUB inh: -88; MEKK3 PB1 HTS: 112; Apaf-1 inh: 6; MEKK2mut PB1 HTS: -1; UBC13 inh: 13; MEKK2 WT-MEK5: 105

Results for CC(=O)Oc1ccccc1N(C(C)=O)S(=O)(=O)c1ccc2ccccc2c1 ?
UCH37 DUB inh: 0; MEKK3 PB1 HTS: 93; Apaf-1 inh: 7; MEKK2mut PB1 HTS: -13; UBC13 inh: -5; MEKK2 WT-MEK5: 91

What do the screens show for `COC(=O)C1=C(C)N(Cc2ccccc2)C(=NCCc2c[nH]c3ccccc23)N[C@H]1c1cccc(C(F)(F)F)c1`?
UCH37 DUB inh: -1; Apaf-1 inh: 78*; UBC13 inh: 74*; Casp3 UBC13 ctr: 1; UBC13 conf: 86*; Apaf-1 inh conf2: 43*; Rh110 interf inh: 0; Apaf1 inh interf: >100

Results for Cc1ccc(C)c(OCCC(=O)OCC(=O)NCc2ccc(F)cc2)c1 ?
UCH37 DUB inh: 1; MEKK3 PB1 HTS: 101; Apaf-1 inh: 12; MEKK2mut PB1 HTS: 5; UBC13 inh: 1; MEKK2 WT-MEK5: 106

What do the screens show for `Cc1ccc2[nH]c3c(=O)n(N)c(C)nc3c2c1`?
UCH37 DUB inh: -85; MEKK3 PB1 HTS: 101; Apaf-1 inh: -3; MEKK2mut PB1 HTS: 0; UBC13 inh: 2; MEKK2 WT-MEK5: 92

Results for Cc1cc(C)nc(NC(=O)CSc2nnnn2-c2ccccc2)n1 ?
UCH37 DUB inh: 0; MEKK3 PB1 HTS: 102; Apaf-1 inh: 0; MEKK2mut PB1 HTS: 1; UBC13 inh: 9; MEKK2 WT-MEK5: 96

Results for COc1cc(OC)cc(-c2sc3ccc(OC)cc3c2C#CC2(N)CCCCC2)c1 ?
Apaf-1 inh: 67*; UBC13 inh: 84*; Casp3 UBC13 ctr: 3; UBC13 conf: 77*; Apaf-1 inh conf2: 23; Rh110 interf inh: 2

Results for CCC(C)c1ccccc1OCCOCCN1CCCC1 (stereo not given) ?
UCH37 DUB inh: -1; MEKK3 PB1 HTS: 102; Apaf-1 inh: 2; MEKK2mut PB1 HTS: -1; UBC13 inh: 7; MEKK2 WT-MEK5: 105

What do the screens show for `COc1ccc(-c2sc3cc4c(cc3c2C#CC2(N)CCCCC2)OCO4)cc1`?
Apaf-1 inh: 72*; UBC13 inh: 85*; Casp3 UBC13 ctr: 2; UBC13 conf: 89*; Apaf-1 inh conf2: 35; Rh110 interf inh: 8

What do the screens show for `C#CCOCCOCCOCCNc1nc(N2CCN(C(=O)CCCCCCCCCCNC(=O)[C@H](CCCCN)n3cc(CCO)nn3)CC2)nc(N2CCN(C(=O)CCCCCCCCCCNC(=O)[C@@H]([C@H](C)O)n3cc(C)nn3)CC2)n1`?
UCH37 DUB inh: 3; Apaf-1 inh: 59*; UBC13 inh: 121*; Casp3 UBC13 ctr: 2; UBC13 conf: 122*; Apaf-1 inh conf2: 31; Rh110 interf inh: 6

Results for O=C(c1nn(-c2ccccc2)c(=O)c2ccccc12)N1CCN(c2ncccn2)CC1 ?
UCH37 DUB inh: 2; MEKK3 PB1 HTS: 103; Apaf-1 inh: 11; MEKK2mut PB1 HTS: -5; UBC13 inh: -4; MEKK2 WT-MEK5: 94

What do the screens show for `CC(O)c1cccc(N=Cc2ccc3ccccc3c2O)c1` (stereo not given)?
UCH37 DUB inh: 4; MEKK3 PB1 HTS: 101; Apaf-1 inh: 18; MEKK2mut PB1 HTS: -1; UBC13 inh: -15; MEKK2 WT-MEK5: 99

How did COc1ccc(C(CNC(=O)COc2c(C)cc(C)cc2C)N2CCOCC2)cc1 (stereo not given) do in these assays?
UCH37 DUB inh: -3; Apaf-1 inh: 66*; UBC13 inh: 51*; Casp3 UBC13 ctr: -1; UBC13 conf: 29; Apaf-1 inh conf2: 45*; Rh110 interf inh: 7; Apaf1 inh interf: >100

What do the screens show for `Cc1cc(C)c(S(=O)(=O)Nc2ccc3c4c(cccc24)CC3)c(C)c1`?
UCH37 DUB inh: 2; MEKK3 PB1 HTS: 102; Apaf-1 inh: 43*; MEKK2mut PB1 HTS: -4; UBC13 inh: 5; MEKK2 WT-MEK5: 94; Apaf-1 inh conf2: 16; Rh110 interf inh: 7
